Measurements as given in ChEMBL document CHEMBL4680226, “Design, synthesis, and evaluation of N-phenyl-4-(2-phenylsulfonamido)-benzamides as microtubule-targeting agents in drug-resistant cancer cells, displaying HDAC inhibitory response” (Eur J Med Chem, 2020).
Calls of active or inactive are those of the source. The rule behind the calls is not given here.

What was measured:
[1] = Antiproliferative activity against human KB-VIN cells incubated for 48 hrs by SRB assay; format: functional; details: KBVIN
Outline: (§1)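 KB parental and resistant sublines kept in RPMI 1640 with 5% FBS at 37 °C, 5% CO2. Cells plated, left overnight, then given graded compound concentrations for 48 h. A time-zero plate was fixed with 10% TCA at dosing. Cells were stained with 0.4% SRB in 1% acetic acid, unbound dye washed off, bound dye dissolved in 10 mM Tris base, and absorbance read at 515 nm.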

[2] = target: Histone deacetylase 3/Nuclear receptor corepressor 2 (HDAC3/NCoR2) (Homo sapiens, UniProt O15379); experiment: Inhibition of human recombinant HDAC3/NCOR2 using RHKKAc-AMC as substrate measured after 60 mins by fluorescence assay; format: protein-complex assay
[3] = Antiproliferative activity against human KB7D cells incubated for 48 hrs by SRB assay; format: functional; outline: as §1
KB = experiment: Antiproliferative activity against human KB cells incubated for 48 hrs by SRB assay; format: functional; outline: as §1
Histone deacetylase 2 = Histone deacetylase 2 (Homo sapiens, UniProt Q92769); experiment: Inhibition of recombinant human C-terminal GST-tagged HDAC2 (1 to 488 residues) expressed in baculovirus infected insect cells using RHKKAc-AMC as substrate measured after 60 mins by fluorescence assay
Histone deacetylase 8 = target: T1, Histone deacetylase 8 (Homo sapiens, UniProt Q9BY41); experiment: Inhibition of human recombinant HDAC8 using RHKAcKAc-AMC as substrate measured after 60 mins by fluorescence assay
T1 sequence (Q9BY41 whole entry): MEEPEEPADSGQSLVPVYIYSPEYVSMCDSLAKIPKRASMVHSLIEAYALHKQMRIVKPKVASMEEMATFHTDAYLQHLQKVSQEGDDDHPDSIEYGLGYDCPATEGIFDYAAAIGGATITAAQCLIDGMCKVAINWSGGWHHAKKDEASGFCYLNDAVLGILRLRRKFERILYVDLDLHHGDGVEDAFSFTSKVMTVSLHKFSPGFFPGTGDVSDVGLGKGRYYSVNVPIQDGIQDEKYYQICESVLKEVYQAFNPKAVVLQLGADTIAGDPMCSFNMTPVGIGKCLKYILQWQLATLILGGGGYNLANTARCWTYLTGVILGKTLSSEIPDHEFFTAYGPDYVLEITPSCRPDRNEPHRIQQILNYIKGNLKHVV

Histone deacetylase 1 = Histone deacetylase 1 (Homo sapiens, UniProt Q13547); experiment: Inhibition of recombinant human full-length C-terminal FLAG-His tagged HDAC1 (1 to 482 residues) expressed in Sf21 insect cells using RHK-K(Ac)-AMC as substrate measured after 60 mins by fluorescence assay
KB7D [4] = experiment: Induction of apoptosis in human KB7D cells assessed as increase in activated gammaH2AX expression measured after 24 hrs by Western blot analysis; format: functional, cell-based
Outline: (§2)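 Resistant KB cells attached overnight, then drug-treated at the stated concentrations and times (24 h or 48 h). Lysates were immunoblotted for cleaved PARP, caspase-3, -8 and -9, and γH2AX, with anti-mouse or anti-rabbit IgG secondaries.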

KB7D [5] = experiment: Induction of apoptosis in human KB7D cells assessed as increase in activated gammaH2AX expression at 0.1 uM measured after 24 hrs by Western blot analysis; format: functional, cell-based; outline: as §2
KB-VIN [6] = experiment: Induction of apoptosis in human KB-VIN cells assessed as increase in cleaved caspase-9 expression at 0.01 to 0.5 uM by Western blot analysis; format: functional, cell-based; details: dose 0.01-0.5 µM; outline: as §2
KB-VIN [7] = experiment: Induction of apoptosis in human KB-VIN cells assessed as increase in cleaved caspase-3 expression at 0.01 to 0.5 uM by Western blot analysis; format: functional, cell-based; details: dose 0.01-0.5 µM; outline: as §2
KB-VIN [8] = experiment: Induction of apoptosis in human KB-VIN cells assessed as increase in cleaved PARP expression at 0.01 to 0.5 uM by Western blot analysis; format: functional, cell-based; details: dose 0.01-0.5 µM; outline: as §2
KB-VIN [9] = experiment: Induction of apoptosis in human KB-VIN cells assessed as increase in cleaved caspase-8 expression at 0.01 to 0.5 uM by Western blot analysis; format: functional, cell-based; details: dose 0.01-0.5 µM; outline: as §2

Histone deacetylase 3/Nuclear receptor corepressor 2 (HDAC3/NCoR2), sequence (O15379 whole entry): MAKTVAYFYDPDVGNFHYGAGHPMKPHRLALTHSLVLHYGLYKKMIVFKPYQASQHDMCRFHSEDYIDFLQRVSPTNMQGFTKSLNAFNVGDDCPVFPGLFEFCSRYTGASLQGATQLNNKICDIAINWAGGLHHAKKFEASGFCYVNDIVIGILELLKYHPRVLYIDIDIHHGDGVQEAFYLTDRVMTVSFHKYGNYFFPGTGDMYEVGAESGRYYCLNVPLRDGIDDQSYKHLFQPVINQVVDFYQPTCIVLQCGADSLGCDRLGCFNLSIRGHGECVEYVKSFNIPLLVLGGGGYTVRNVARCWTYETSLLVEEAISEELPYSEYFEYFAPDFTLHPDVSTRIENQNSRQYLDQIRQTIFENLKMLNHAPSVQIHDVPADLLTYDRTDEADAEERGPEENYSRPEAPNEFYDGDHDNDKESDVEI
Histone deacetylase 3/Nuclear receptor corepressor 2 (HDAC3/NCoR2), sequence (Q9Y618 whole entry, further chain): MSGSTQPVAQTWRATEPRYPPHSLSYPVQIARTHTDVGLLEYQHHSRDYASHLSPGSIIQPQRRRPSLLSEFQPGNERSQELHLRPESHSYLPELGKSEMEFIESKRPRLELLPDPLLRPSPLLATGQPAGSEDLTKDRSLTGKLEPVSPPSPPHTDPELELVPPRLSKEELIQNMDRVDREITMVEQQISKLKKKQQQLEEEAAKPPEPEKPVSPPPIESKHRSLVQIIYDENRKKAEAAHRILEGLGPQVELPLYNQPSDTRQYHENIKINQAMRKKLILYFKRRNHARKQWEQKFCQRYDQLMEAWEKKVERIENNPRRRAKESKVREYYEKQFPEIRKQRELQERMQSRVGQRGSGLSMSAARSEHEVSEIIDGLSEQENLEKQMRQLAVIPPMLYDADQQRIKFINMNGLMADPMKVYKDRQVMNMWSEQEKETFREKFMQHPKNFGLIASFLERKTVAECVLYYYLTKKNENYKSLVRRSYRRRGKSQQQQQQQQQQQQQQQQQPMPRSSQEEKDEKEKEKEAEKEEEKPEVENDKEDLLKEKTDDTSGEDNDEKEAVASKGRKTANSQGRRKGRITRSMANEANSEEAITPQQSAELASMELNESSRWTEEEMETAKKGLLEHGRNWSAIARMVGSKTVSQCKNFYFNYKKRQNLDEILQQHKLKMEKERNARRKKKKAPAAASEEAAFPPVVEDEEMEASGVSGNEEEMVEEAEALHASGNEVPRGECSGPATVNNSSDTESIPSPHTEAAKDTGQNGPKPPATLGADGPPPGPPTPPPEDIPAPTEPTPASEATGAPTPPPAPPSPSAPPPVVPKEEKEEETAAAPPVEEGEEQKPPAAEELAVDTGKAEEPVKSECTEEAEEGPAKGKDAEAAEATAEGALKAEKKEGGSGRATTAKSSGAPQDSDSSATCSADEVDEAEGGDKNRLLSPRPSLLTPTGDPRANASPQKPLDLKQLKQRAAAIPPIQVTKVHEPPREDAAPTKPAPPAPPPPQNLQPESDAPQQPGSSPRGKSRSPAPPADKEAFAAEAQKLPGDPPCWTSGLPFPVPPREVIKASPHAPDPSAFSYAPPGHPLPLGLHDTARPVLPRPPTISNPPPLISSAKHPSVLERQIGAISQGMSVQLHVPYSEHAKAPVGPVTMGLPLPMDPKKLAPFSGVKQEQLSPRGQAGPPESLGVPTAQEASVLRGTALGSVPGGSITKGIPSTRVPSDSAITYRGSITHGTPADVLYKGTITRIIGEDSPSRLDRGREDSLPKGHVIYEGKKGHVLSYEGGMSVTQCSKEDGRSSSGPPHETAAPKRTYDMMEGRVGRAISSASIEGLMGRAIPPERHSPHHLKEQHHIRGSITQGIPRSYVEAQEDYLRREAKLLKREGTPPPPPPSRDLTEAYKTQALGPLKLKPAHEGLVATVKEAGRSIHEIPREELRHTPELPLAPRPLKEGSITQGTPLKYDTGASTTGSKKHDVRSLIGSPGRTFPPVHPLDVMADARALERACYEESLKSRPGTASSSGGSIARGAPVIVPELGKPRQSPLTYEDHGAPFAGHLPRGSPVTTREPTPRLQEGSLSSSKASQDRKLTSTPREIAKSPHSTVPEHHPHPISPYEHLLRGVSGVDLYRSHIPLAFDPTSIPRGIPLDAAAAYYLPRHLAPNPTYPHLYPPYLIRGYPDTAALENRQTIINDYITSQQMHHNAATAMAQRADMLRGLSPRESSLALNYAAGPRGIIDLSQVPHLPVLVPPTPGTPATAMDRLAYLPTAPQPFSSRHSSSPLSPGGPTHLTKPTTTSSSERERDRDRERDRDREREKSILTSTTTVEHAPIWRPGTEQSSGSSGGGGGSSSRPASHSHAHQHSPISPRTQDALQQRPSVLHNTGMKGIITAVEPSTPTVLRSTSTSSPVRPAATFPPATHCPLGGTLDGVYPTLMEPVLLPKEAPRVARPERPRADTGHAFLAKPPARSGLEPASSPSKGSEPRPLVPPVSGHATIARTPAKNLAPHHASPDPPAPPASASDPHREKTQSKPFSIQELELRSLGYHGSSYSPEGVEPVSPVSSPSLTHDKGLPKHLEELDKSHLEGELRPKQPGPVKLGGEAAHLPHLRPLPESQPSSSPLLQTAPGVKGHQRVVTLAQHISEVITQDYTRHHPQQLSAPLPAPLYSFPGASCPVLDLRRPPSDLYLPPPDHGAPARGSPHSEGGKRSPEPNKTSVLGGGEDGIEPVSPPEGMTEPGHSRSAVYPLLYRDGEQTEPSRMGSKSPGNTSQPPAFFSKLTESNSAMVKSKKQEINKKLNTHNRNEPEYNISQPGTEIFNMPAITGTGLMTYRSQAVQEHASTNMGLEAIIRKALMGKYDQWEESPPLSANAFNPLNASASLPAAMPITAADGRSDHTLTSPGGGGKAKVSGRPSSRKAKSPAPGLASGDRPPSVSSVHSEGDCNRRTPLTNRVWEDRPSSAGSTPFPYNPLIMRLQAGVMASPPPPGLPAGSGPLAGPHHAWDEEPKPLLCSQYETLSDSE
Histone deacetylase 1, sequence (Q13547 whole entry, the tested form may be a part): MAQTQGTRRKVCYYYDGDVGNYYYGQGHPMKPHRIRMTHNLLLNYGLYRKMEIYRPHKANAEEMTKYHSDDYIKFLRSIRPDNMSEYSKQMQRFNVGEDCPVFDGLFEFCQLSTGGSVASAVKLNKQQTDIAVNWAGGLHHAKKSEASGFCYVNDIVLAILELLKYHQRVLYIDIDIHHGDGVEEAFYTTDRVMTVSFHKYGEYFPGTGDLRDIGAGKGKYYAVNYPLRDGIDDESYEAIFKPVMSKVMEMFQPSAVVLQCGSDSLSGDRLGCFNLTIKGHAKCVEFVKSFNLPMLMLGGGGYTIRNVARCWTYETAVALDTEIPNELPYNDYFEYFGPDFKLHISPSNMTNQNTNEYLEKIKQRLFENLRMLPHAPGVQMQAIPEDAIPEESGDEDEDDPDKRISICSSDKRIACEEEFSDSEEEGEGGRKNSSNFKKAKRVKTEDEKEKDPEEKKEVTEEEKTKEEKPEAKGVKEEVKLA
Histone deacetylase 2, sequence (Q92769 whole entry, the tested form may be a part): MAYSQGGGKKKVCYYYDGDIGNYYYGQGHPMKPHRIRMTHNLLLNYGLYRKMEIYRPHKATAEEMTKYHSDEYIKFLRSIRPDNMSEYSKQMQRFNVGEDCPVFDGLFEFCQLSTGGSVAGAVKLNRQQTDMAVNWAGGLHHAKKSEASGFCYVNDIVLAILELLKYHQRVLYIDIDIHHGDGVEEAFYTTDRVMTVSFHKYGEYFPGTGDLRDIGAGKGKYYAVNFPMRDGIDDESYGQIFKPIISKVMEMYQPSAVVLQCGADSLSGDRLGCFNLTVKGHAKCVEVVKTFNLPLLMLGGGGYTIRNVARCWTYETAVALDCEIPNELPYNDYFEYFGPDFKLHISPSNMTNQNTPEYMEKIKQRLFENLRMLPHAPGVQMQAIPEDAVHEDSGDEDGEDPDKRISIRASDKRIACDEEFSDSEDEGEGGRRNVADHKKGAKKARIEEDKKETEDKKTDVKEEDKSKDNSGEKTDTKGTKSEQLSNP

| GI50 (KB) [nM] | SMILES | GI50 [3] [nM] | other results |
| --- | --- | --- | --- |
| > 10000 | COc1ccc(S(=O)(=O)Nc2ccccc2CCc2ccc(C(=O)NO)cc2)cc1 | – | – |
| 66 | COc1ccc(S(=O)(=O)Nc2ccccc2CCc2ccc(C(=O)Nc3cc(F)ccc3N)cc2)cc1 | 12 | GI50 [1]: 29 nM; Activity (KB-VIN [6]): Active; Activity (KB-VIN [7]): Active; IC50 [2]: 1750 nM; Activity (KB-VIN [8]): Active; IC50 (Histone deacetylase 2): 9080 nM; Activity (KB-VIN [9]): Active; IC50 (Histone deacetylase 8): > 10000 nM; IC50 (Histone deacetylase 1): > 10000 nM |
| 472 | COc1ccc(S(=O)(=O)Nc2ccccc2CCc2ccc(C(=O)Nc3ccccc3O)cc2)cc1 | – | – |
| 286 | COc1ccc(S(=O)(=O)Nc2ccccc2CCc2ccc(C(=O)Nc3ccc(N)cc3)cc2)cc1 | – | – |

Further lines, the compound ahead of its results:

| SMILES | GI50 (KB) [nM] | GI50 [3] [nM] | other results |
| --- | --- | --- | --- |
| COc1ccc(S(=O)(=O)Nc2ccccc2OCc2ccc(C(=O)Nc3ccccc3N)cc2)cc1 | 60 | 62 | GI50 [1]: 42 nM; IC50 [2]: 7920 nM; IC50 (Histone deacetylase 2): 4950 nM; IC50 (Histone deacetylase 8): > 10000 nM; IC50 (Histone deacetylase 1): 5450 nM |
| COc1cc([C@@H]2c3cc4c(cc3[C@@H](O[C@@H]3O[C@@H]5CO[C@@H](C)O[C@H]5[C@H](O)[C@H]3O)[C@H]3COC(=O)[C@H]23)OCO4)cc(OC)c1O [ETOPOSIDE] | 8390 | 98600 | Activity (KB7D [4]): Active |
| N#Cc1ccc(S(=O)(=O)Nc2ccccc2CCc2ccc(C(=O)Nc3ccccc3N)cc2)cc1 | 790 | – | – |
| COc1ccc(S(=O)(=O)Nc2cccnc2Nc2ccc(O)cc2)cc1 [ABT-751] | 801 | 444 | GI50 [1]: 2070 nM; Activity (KB7D [5]): Active |
| Nc1ccccc1NC(=O)c1ccc(CCc2ccccc2NS(=O)(=O)c2ccc(Br)cc2)cc1 | 124 | – | – |
| Nc1ccccc1NC(=O)c1ccc(CCc2ccccc2NS(=O)(=O)c2ccccc2)cc1 | 456 | – | – |
| Nc1ccccc1NC(=O)c1ccc(CCc2ccccc2NS(=O)(=O)c2ccc(F)cc2)cc1 | 884 | – | – |
| COc1cccc(S(=O)(=O)Nc2ccccc2CCc2ccc(C(=O)Nc3ccccc3N)cc2)c1 | 462 | – | – |
| Nc1ccccc1NC(=O)c1ccc(CCc2ccccc2NS(=O)(=O)c2ccc(Cl)cc2)cc1 | 448 | – | – |
